From PubChem BioAssay
Shown are actives, neighbours in structure and some others; about 2.5% of the full set was active somewhere.
EWS-Fli inh: EWS/Fli-driven NR0B1 reporter inhibitors, primary screen, A673 cells, NR0B1 luciferase, luminescence, MLPCN library | inhibition, % at 12.6 µM | viability-normalised | 350,000 tested, 0.67% active | AID 651661, 2012;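 active = mean inhibition of at least 50% after viability correction, with every replicate also passing that limit; inconclusive = mean reaches 50% but only one of two replicates passes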;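 also: firefly luciferase signal divided by Alamar Blue viability fluorescence both relative to DMSO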
Env fusion inh: inhibitors of HIV-1 Env-driven cell-cell fusion, primary screen, HeLa-JRFL effector, CEM21 target cells, luciferase. inhibition, % at 12.3 µM. 360,000 tested, 1.1% active. AID 651610, 2012;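 active = mean replicate inhibition score of at least 50 and every replicate individually at or above 50; inconclusive = only one of the two criteria met; inactive = mean below 50 and not all replicates reaching 50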;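 also: 0% = plate neutral controls and 100% = maraviroc near 300 nM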
PAX8 reporter: inhibitors of PAX8-driven TPO luciferase reporter, primary screen, RMG-I cells, single concentration. AID 652154, 2013. inhibition, % at 12.6 µM. 360,000 tested, 1.2% active. SteadyGlo, 24 h;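 active = mean replicate inhibition at least 60% with every replicate also reaching 60%; inconclusive = only one of the two criteria is met; inactive = mean below 60% and not all replicates reaching 60%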;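 also: luciferase light reporting Pax8 driven TPO promoter activity; plate controls were median of neutral control wells for no effect and mitoxantrone controls for full effect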
FN deposit inh: inhibitors of fibronectin matrix deposition, primary screen, AH1F cells, Alexa488-fibronectin fluorescence, plate reader | 350,000 tested, 0.086% active | AH1F fibroblasts, overnight | inhibition, % at 12.6 µM | AID 743247, 2014;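 active = mean inhibition across replicates of 30% or more, regardless of how many single replicates reach that level; inconclusive = mean under 30% yet at least half of replicates reach 30%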;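 also: positive control wells lacked labelled fibronectin entirely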
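Assay system: AH1F fibroblast monolayer, labelled fibronectin deposition. Amount: 10000 cells per well. Also added: labelled fibronectin 24 nM. Compound: single-point pinned compound. Incubation: cell attachment 1 h, compound and FN exposure overnight. Detection: fluorescence after three HBSS washes, excitation 485 nm, emission 525 nm. Read-out: inhibition of fibronectin deposition signal.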
Glyco luc inh: increase of ERlucT glycosylation luciferase signal, primary screen, N-linked glycosylation inhibitor project, D54 ERlucT cells, luminescence, set 2. 360,000 tested, 0.23% active. D54 ERlucT glycosylation luciferase reporter, 24 h; percent of 100 nM tunicamycin response. reporter increase, % at 12.5 µM;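 active = mean luciferase reporter signal, scaled so untreated is 0 and the glycosylation-blocking control 100, at or above a set limit in every replicate; inconclusive = mean reaches the limit but not every replicate does; inactive = mean below the limit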;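 also: luciferase carries N-glycosylation sites so blocking glycosylation raises the light; 0% = median of neutral control wells and 100% = median of 100 nM tunicamycin wells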
MLL AF4-AF9 inh: inhibitors of AF4 peptide binding to AF9, primary screen, biochemical, AlphaScreen, biotin-AF4 peptide, FLAG-AF9, single point; Protein AF-9 (Homo sapiens), P42568; inhibition, % at 10 µM; 350,000 tested, 0.47% active; AID 651704, 2012;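 active = every replicate reaching a set inhibition limit, whatever the replicate mean, cut at about 25% in these data; inconclusive = mean inhibition reaches that limit but some replicates miss it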;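 also: 0% = plate neutral control median and 100% = total signal loss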
Target sequence (P42568 whole entry, looked up): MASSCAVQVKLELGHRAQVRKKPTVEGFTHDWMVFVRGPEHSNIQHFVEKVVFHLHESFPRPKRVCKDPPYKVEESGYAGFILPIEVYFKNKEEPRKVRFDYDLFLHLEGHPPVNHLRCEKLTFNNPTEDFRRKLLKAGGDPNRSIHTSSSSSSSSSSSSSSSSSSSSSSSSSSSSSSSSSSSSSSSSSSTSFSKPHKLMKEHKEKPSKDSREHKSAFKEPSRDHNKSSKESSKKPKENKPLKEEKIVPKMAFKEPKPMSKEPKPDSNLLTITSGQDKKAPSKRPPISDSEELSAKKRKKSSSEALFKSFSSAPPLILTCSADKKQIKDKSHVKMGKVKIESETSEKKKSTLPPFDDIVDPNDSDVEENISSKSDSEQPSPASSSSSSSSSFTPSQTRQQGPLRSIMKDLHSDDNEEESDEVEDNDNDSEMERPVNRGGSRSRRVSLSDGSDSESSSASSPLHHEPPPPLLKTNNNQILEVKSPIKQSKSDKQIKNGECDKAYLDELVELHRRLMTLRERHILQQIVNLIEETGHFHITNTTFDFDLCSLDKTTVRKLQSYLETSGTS
* hit, by the source's call; ? = inconclusive; nt = not tested or not shown; ! = a repeat was not active; [ ] = dose if it differs, or a comment.

SMILES | EWS-Fli inh | Env fusion inh | PAX8 reporter | FN deposit inh | Glyco luc inh | MLL AF4-AF9 inh
COc1cccc(S(=O)(=O)Nc2ccc3c(c2)C(=O)N(C)C[C@H](OC)[C@@H](C)CN[C@@H](C)CO3)c1 | 10 | 17[16.7 µM] | nt | 7 | nt | -4
CCCCc1c(-c2ccccc2OC)ncn1Cc1ccc(C)cc1 | 35 | 61* | 61* | 16 | nt | 15
CCOc1ccc(C(=O)c2cc([N+](=O)[O-])ccc2N2CCOCC2)cc1 | 33 | -339 | 91* | -19 | 7 | 5
C[C@@H]1CN([C@@H](C)CO)S(=O)(=O)c2ccc(-c3cccnc3)cc2O[C@@H]1CN(C)Cc1ccncc1 | -1 | -18[16.7 µM] | nt | 0 | nt | 3
Cc1nn(C(C)(C)C)c(C)c1/C=N/OC(=O)Nc1ccc(Cl)c(Cl)c1 | 9 | 65* | 1 | 0 | -4 | 2
Cc1ccc(S(=O)(=O)N2C[C@H]3n4c(=O)ccc(=O)n4C[C@H](OC(=O)NCc4ccccc4)[C@@]3(O)C2)cc1 | -11 | 11 | 24 | -6 | -3 | -3
COc1ccc(CN(C)C(=O)c2ccc(OCC(=O)Nc3cccc(C(F)(F)F)c3)c(OC)c2)c(OC)c1 | 40 | 76* | 37 | 4 | -3 | 8
O=c1c2ccc(F)cc2sn1-c1ccccc1 | 3 | 35 | -101 | nt | 0 | -14
COc1ccc2c3c([nH]c2c1)[C@H](CO)N(C(=O)CN1CCOCC1)CC31CCN(Cc2ccccc2)CC1 | -4 | -8[16.7 µM] | nt | nt | nt | 6
Cc1ccc(N2C(=O)CC(N(O)C3CC(=O)N(c4ccc(C)cc4)C3=O)C2=O)cc1 (stereo not drawn) | nt | -61 | 12 | -2 | 1 | nt
Cc1cc(Br)cn2c(Cc3cccc(F)c3)c(-c3ccc(C#N)cc3)nc12 | 3 | -55 | 13 | 30* | nt | 0
c1ccn2cc(-c3ccc4c(c3)OCCO4)nc2c1 | 54* | 31 | 56 | -7 | -17 | 1
CC(C)(C)[S@@](=O)N1Cc2cc(C(=O)NCc3ccccc3F)nc(-c3cccc(-c4cccnc4)c3)c2[C@H]1CCO | 18 | 1[16.7 µM] | 13 | 19 | nt | 0
COC(=O)[C@H]1[C@H](CO)[C@H]2Cn3c(ccc(/C=C/c4ccccc4)c3=O)[C@H]2N1C(=O)CC1CC1 | 3 | nt | 1 | nt | nt | 0
Cc1cc(C)c2c(=O)n3c(nc2c1)C(Cc1ccc(O)cc1)NC(=O)c1cc2ccccc2cc1-3 (stereo not drawn) | 27 | -124 | 72* | 6 | 3 | 0
CCCNC(=O)[C@@]1(c2ccc([N+](=O)[O-])cc2)CC(=O)N(CC23CC4CC(CC(C4)C2)C3)[C@@H]1c1ccc(CO)cc1I | 42 | 19[16.7 µM] | 105* | nt | nt | 0
C[C@@H]1CN([C@H](C)CO)C(=O)c2cc(NS(=O)(=O)c3cccs3)ccc2O[C@@H]1CN(C)C | -2 | nt | -6 | nt | nt | -1
COc1ccc(-n2nnnc2-c2cccc(OC)c2)cc1 | nt | 56* | 25 | 9 | 16 | nt
O=C(CCl)N=c1sccn1Cc1ccccc1Cl | 63* | 134* | 100* | 22 | 0 | 1
O=C(c1ccccc1)C1OC1C(=O)c1ccccc1 (stereo not drawn) | 1 | -227 | 72* | 15 | -8 | -1
CC(C)Cc1ccc(C(C)C(N)=NCCc2ccccc2)cc1 (stereo not drawn) | 34 | 76* | 13 | 8 | 16 | 5
CCC(=O)N(C)C[C@H]1Oc2cc(C#CCOC)ccc2S(=O)(=O)N([C@@H](C)CO)C[C@@H]1C | -6 | -25[16.7 µM] | nt | -16 | nt | 1
COCC(=O)N1[C@@H]2c3ccc(-c4cccnc4)c(=O)n3C[C@@H]2[C@@H](CO)[C@@H]1C(=O)Nc1ccccc1 | -10 | -7[16.7 µM] | -9 | nt | nt | 0
Cc1cc(Sc2nnc(N)s2)c2ccccc2n1 | 10 | 53 | 90* | 2 | 12 | -2
C[C@@H]1CCCCO[C@H](CN(C)Cc2ccc(Cl)c(Cl)c2)[C@H](C)CN([C@@H](C)CO)C(=O)c2cc(NC(=O)c3ccccc3)ccc2O1 | -5 | -3[16.7 µM] | 22 | 8 | nt | 1
SMILES | EWS-Fli inh | Env fusion inh | PAX8 reporter | FN deposit inh | Glyco luc inh | MLL AF4-AF9 inh
CCC(=O)N(C)C[C@@H]1Oc2cc(C#Cc3ccccc3)ccc2S(=O)(=O)N([C@@H](C)CO)C[C@H]1C | 2 | 59*[16.7 µM] | 23 | -3 | nt | -5
CCCCCc1ccc(OCCCC[n+]2cccc(C)c2)c(CCCCC)c1 | 33 | 56* | 94* | 8 | 11 | ?
CCN(CC(=O)Nc1ccc(NC(C)=O)cc1)C(=O)C1(c2ccc(Cl)cc2)CCC1 | 1 | -47 | 79* | 0 | -3 | 0
CC(C)c1ccc(/C=C/C2=NNC(=O)CC2)cc1 | 11 | 37 | -62 | -7 | 4 | 4
COCC(C)n1c(-c2ccc3c(c2)NC(=O)CO3)csc1=Nc1ccc(OC(F)F)cc1 (stereo not drawn) | 26 | 83*! | 43 | 9 | -9 | 2
C[C@@H]1CCCCO[C@@H](CN(C)C(=O)NC2CCCCC2)[C@H](C)CN([C@@H](C)CO)C(=O)c2cc(NC(=O)Nc3ccc(C(F)(F)F)cc3)ccc2O1 | 9 | 14[16.7 µM] | 76* | nt | nt | -2
Cc1ccc2c(c1)c(/C=C/c1cc[n+](C)cc1)c(C)n2C | 57* | 20 | ? | -444 | 3 | 3
O=S(=O)(c1ccccc1F)N1CC[C@@H]2[C@@H](CO)Nc3ccc(-c4ccccc4)cc3[C@@H]21 | 5 | nt | 15 | 9 | nt | 0
O=C1CC(c2cccc([N+](=O)[O-])c2)c2ccc3ccccc3c2N1 (stereo not drawn) | nt | 93* | nt | 6 | -1 | nt
O=C(Nc1ccc(-c2nc3cccnc3s2)cc1)C1CCCO1 (stereo not drawn) | 66* | 40 | 0 | -1 | -21 | -7
O=C(NC1Cc2ccccc2C1)[C@H]1[C@H](CO)[C@H]2Cn3c(ccc(C4=CCCCC4)c3=O)[C@@H]1N2 | 0 | nt | nt | nt | nt | -1
CCCC#Cc1ccc([C@@H]2[C@H]3CN(S(=O)(=O)c4ccccc4F)CCCCN3[C@H]2CO)cc1 | 18 | nt | 95* | nt | nt | nt
